From ChEMBL document CHEMBL1811910, “Semisynthetic analogues of the marine cembranoid sarcophine as prostate and breast cancer migration inhibitors” (Bioorg Med Chem, 2011)
Activity calls are given as the source filed them. The calls are words filed in the database; no cut-off is given here.

Experiments:
PC-3 [1] = test: Antimigratory activity against human PC3 cells after 24 hrs by wound healing assay; assay type: functional, cell-based; conditions: PC-3, 24 h
How it was run: (§1)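 Cells grown to >90% confluent monolayer in RPMI 1640 with 10% FBS, glutamine, penicillin/streptomycin at 37 °C, 5% CO2, then scratched with a sterile 200 µL pipette tip. Compounds added in DMSO, in triplicate; PMH 200 µM positive control, DMSO vehicle control. After 24 h serum-starved incubation, cells were fixed and Diff Quick stained. Migrated cells counted in ≥3 random 400× fields, reported as mean ± SEM.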

MDA-MB-231 [2] = test: Antiproliferative activity against human MDA-MB-231 cells after 24 hrs by MTT assay; assay type: functional, cell-based; conditions: MDA-MB-231, 24 h
How it was run: (§2)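 After 3-4 passages in RPMI 1640 with 10% FBS, cells were seeded at 8 × 10^3 per well and left to attach for 24 h. Medium was then replaced with serum-free RPMI containing compound at 50, 20, 10 or 5 µM. Viability was read by MTT conversion to formazan, and cell number was taken from a standard curve of plated cells, with cells kept in exponential growth.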

MDA-MB-231 [3] = test: Antimigratory activity against human MDA-MB-231 cells at 5 to 30 uM after 24 hrs by wound healing assay; assay type: functional, cell-based; how it was run: as §1
[4] = system: MDA-MB-231 (Homo sapiens); test: Antimigratory activity against human MDA-MB-231 cells at 5 to 30 uM after 24 hrs by wound healing assay
PC-3 [5] = test: Antiproliferative activity against human PC3 cells at 5 to 50 uM after 24 hrs by MTT assay; assay type: functional, cell-based; how it was run: as §2
MDA-MB-231 [6] = test: Antimigratory activity against human MDA-MB-231 cells after 24 hrs by wound healing assay; assay type: functional, cell-based; conditions: MDA-MB-231, 24 h; how it was run: as §1
PC-3 [7] = test: Antimigratory activity against human PC3 cells at 50 uM after 24 hrs by wound healing assay; assay type: functional, cell-based; how it was run: as §1
MDA-MB-231 [8] = test: Antimigratory activity against human MDA-MB-231 cells at 50 uM after 24 hrs by wound healing assay; assay type: functional, cell-based; how it was run: as §1
MDA-MB-231 [9] = test: Antiproliferative activity against human MDA-MB-231 cells at 5 to 50 uM after 24 hrs by MTT assay; assay type: functional, cell-based; how it was run: as §2
PC-3 [10] = test: Antimigratory activity against human PC3 cells at 200 uM after 24 hrs by wound healing assay; assay type: functional, cell-based; how it was run: as §1
MDA-MB-231 [11] = test: Antimigratory activity against human MDA-MB-231 cells at 200 uM after 24 hrs by wound healing assay; assay type: functional, cell-based; how it was run: as §1

SMILES | Activity (PC-3 [5]) | Activity (PC-3 [7]) | Activity (MDA-MB-231 [8]) | Activity (MDA-MB-231 [9]) | also measured
C=C1CC/C=C(\C)CCC2=C(C)C(=O)O[C@H]2/C=C(\C)CC[C@@H]1OC(=O)NC1CCCCC1 | inactive | Active |  |  | IC50 (PC-3 [1]): 15.5 µM; IC50 (MDA-MB-231 [2]): 45 µM; Activity (MDA-MB-231 [3]): Active; Activity [4]: Active; IC50 (MDA-MB-231 [6]): 17.2 µM
CC1=C2CC/C(C)=C/CC[C@](C)(O)[C@@H](O)CC/C(C)=C/[C@@H]2OC1=O | inactive |  | Active | inactive | 
C=C1CC/C=C(\C)CCC2=C(C)C(=O)O[C@H]2/C=C(\C)CC[C@@H]1OC(=O)Nc1ccccc1 | inactive | Active | Active | inactive | IC50 (PC-3 [1]): 16.3 µM
C=C1CC/C=C(\C)CCC2=C(C)C(=O)O[C@H]2/C=C(\C)CCC1=O | inactive |  |  | inactive | 
C=C1CC/C=C(\C)CCC2=C(C)C(=O)O[C@H]2/C=C(\C)CC[C@@H]1OC(=O)NCCCC | inactive | Active |  |  | IC50 (MDA-MB-231 [2]): 7 µM; Activity (MDA-MB-231 [3]): Active; Activity [4]: Active; IC50 (MDA-MB-231 [6]): 4.83 µM
CCCO[C@H]1CC/C(C)=C/[C@@H]2OC(=O)C(C)=C2CC/C(C)=C/CC[C@]1(C)O | inactive | Active | Active | inactive | 
C=C1CC/C=C(\C)CCC2=C(C)C(=O)O[C@H]2/C=C(\C)CC[C@@H]1OC(=O)NCCCCC | inactive |  | Active | inactive | 
C=CCNC(=O)N(CC=C)C(=O)N(CC=C)C(=O)O[C@H]1CC/C(C)=C/[C@@H]2OC(=O)C(C)=C2CC/C(C)=C/CCC1=C | inactive | Active | Active | inactive | IC50 (PC-3 [1]): 24.3 µM
CCCCO[C@H]1CC/C(C)=C/[C@@H]2OC(=O)C(C)=C2CC/C(C)=C/CC[C@]1(C)O | inactive |  |  |  | IC50 (MDA-MB-231 [2]): 20 µM; Activity (MDA-MB-231 [3]): inactive; Activity [4]: inactive; IC50 (MDA-MB-231 [6]): 30 µM
CO[C@H]1CC/C(C)=C/[C@@H]2OC(=O)C(C)=C2CC/C(C)=C/CC[C@]1(C)O | inactive |  |  | inactive | 
CC1=C2CC/C(C)=C/CC[C@]3(C)O[C@H]3CC/C(C)=C/[C@@H]2OC1 | inactive |  | Active | inactive | 
O=C1NC(=O)/C(=C/c2ccc(O)cc2)N1 |  |  |  |  | Activity (PC-3 [10]): Active; Activity (MDA-MB-231 [11]): Active
C=C1CC/C=C(\C)CCC2=C(C)C(=O)O[C@H]2/C=C(\C)CC[C@@H]1OC(=O)NCCCCl | inactive |  |  | inactive | 
CC1=C2CC/C(C)=C/CC[C@]3(C)O[C@H]3CC/C(C)=C\[C@H]2OC1 | inactive | Active |  | inactive | 
CC1=C2CC/C(C)=C/CC[C@]3(C)O[C@H]3CC/C(C)=C/[C@@H]2OC1=O | inactive |  |  | inactive | 
C=C1CC/C=C(\C)CCC2=C(C)C(=O)O[C@H]2/C=C(\C)CC[C@@H]1O | inactive |  | Active | inactive | 
